Key:
Format in all cases: functional, organism-based
Lolium perenne [1] = assay: Phytotoxic activity against Lolium perenne (perennial ryegrass) assessed as inhibition of root growth at 22 +/-2 degC after 72 hr
Procedure, shortened: (§1)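 Test solutions were made in 90% methanol and applied to filter paper in Petri dishes, with a methanol-only control. Concentrations ranged from 1 to 5000 or 10000 µmol, depending on the compound. After 72 h incubation, root and hypocotyl lengths were measured on at least three replicate plates per concentration. Percentage influence was calculated relative to a distilled-water control, and EC50 (µM) was reported with R2.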

Sinapis alba [2] = assay: Phytotoxic activity against Sinapis alba assessed as inhibition of root growth at 22 +/-2 degC after 72 hr; procedure, shortened: as §1
Lolium perenne [3] = assay: Phytotoxic activity against Lolium perenne (perennial ryegrass) assessed as inhibition of hypocotyl growth at 22 +/-2 degC after 72 hr; procedure, shortened: as §1
Sinapis alba [4] = assay: Phytotoxic activity against Sinapis alba assessed as inhibition of hypocotyl growth at 22 +/-2 degC after 72 hr; procedure, shortened: as §1
Plantago lanceolata [5] = assay: Phytotoxic activity against Plantago lanceolata assessed as inhibition of hypocotyl growth at 22 +/-2 degC after 72 hr; procedure, shortened: as §1
Plantago lanceolata [6] = assay: Phytotoxic activity against Plantago lanceolata assessed as inhibition of root growth at 22 +/-2 degC after 72 hr; procedure, shortened: as §1
Echinochloa crus-galli [7] = assay: Phytotoxic activity against Echinochloa crus-galli (barnyard grass) assessed as inhibition of root growth at 22 +/-2 degC after 72 hr; procedure, shortened: as §1
Echinochloa crus-galli [8] = assay: Phytotoxic activity against Echinochloa crus-galli (barnyard grass) assessed as inhibition of hypocotyl growth at 22 +/-2 degC after 72 hr; procedure, shortened: as §1
Trifolium repens [9] = assay: Phytotoxic activity against Trifolium repens assessed as inhibition of root growth at 22 +/-2 degC after 72 hr; procedure, shortened: as §1
Achillea millefolium [10] = assay: Phytotoxic activity against Achillea millefolium assessed as inhibition of hypocotyl growth at 22 +/-2 degC after 72 hr; procedure, shortened: as §1
Achillea millefolium [11] = assay: Phytotoxic activity against Achillea millefolium assessed as inhibition of root growth at 22 +/-2 degC after 72 hr; procedure, shortened: as §1
Trifolium repens [12] = assay: Phytotoxic activity against Trifolium repens assessed as inhibition of hypocotyl growth at 22 +/-2 degC after 72 hr; procedure, shortened: as §1
Amaranthus retroflexus [13] = assay: Phytotoxic activity against Amaranthus retroflexus assessed as inhibition of root growth at 22 +/-2 degC after 72 hr; procedure, shortened: as §1
Amaranthus retroflexus [14] = assay: Phytotoxic activity against Amaranthus retroflexus assessed as inhibition of hypocotyl growth at 22 +/-2 degC after 72 hr; procedure, shortened: as §1

O=c1c(O)c(-c2ccc(O)c(O)c2)oc2cc(O)cc(O)c12 [QUERCETIN]
EC50 (Lolium perenne [1]): 273 µM | EC50 (Sinapis alba [2]): 7050 µM | EC50 (Lolium perenne [3]): 183 µM | EC50 (Sinapis alba [4]): 12800 µM

O=c1c(O[C@@H]2O[C@H](CO)[C@@H](O)[C@H](O)[C@H]2O)c(-c2ccc(O)c(O)c2)oc2cc(O)cc(O)c12 [ISOQUERCETIN]
EC50 (Lolium perenne [1]): 90100 µM | EC50 (Plantago lanceolata [5]): 37100 µM | EC50 (Plantago lanceolata [6]): 54600 µM | EC50 (Echinochloa crus-galli [7]): 89100 µM | EC50 (Sinapis alba [2]): 5910 µM | EC50 (Lolium perenne [3]): 33800 µM | EC50 (Sinapis alba [4]): 9560 µM | EC50 (Echinochloa crus-galli [8]): 35200 µM

Oc1cc(O)c2c(c1)O[C@H](c1ccc(O)c(O)c1)[C@@H](O)C2 [CIANIDANOL]
EC50 (Trifolium repens [9]): 433 µM | EC50 (Lolium perenne [1]): 377 µM | EC50 (Plantago lanceolata [5]): 360 µM | EC50 (Achillea millefolium [10]): 527 µM | EC50 (Plantago lanceolata [6]): 55 µM | EC50 (Echinochloa crus-galli [7]): 362 µM | EC50 (Achillea millefolium [11]): 472 µM | EC50 (Sinapis alba [2]): 445 µM | EC50 (Lolium perenne [3]): 120 µM | EC50 (Sinapis alba [4]): 780 µM | EC50 (Trifolium repens [12]): 169 µM | EC50 (Echinochloa crus-galli [8]): 148 µM | EC50 (Amaranthus retroflexus [13]): 2830 µM | EC50 (Amaranthus retroflexus [14]): 9300 µM

From ChEMBL document CHEMBL3044905, “Level of catechin, myricetin, quercetin and isoquercitrin in buckwheat (Fagopyrum esculentum Moench), changes of their levels during vegetation and their effect on the growth of selected weeds” (J Agric Food Chem, 2009)
